Data on eight molecules can be found in ChEMBL document CHEMBL1255454, “Systematic approach to optimizing specifically targeted antimicrobial peptides against Streptococcus mutans” (2010).

≈ marks a conversion by molar mass, not a printed value. Calls of active or inactive are those of the source. The rule behind the calls is not given here. Square brackets hold non-standard residues; d marks the D form. Peptide text beside a SMILES is read from it. Aoc = NCCCCCCCC(=O)O Where only a bound is given, the exact number is not on record here.

One assay deals with Pseudomonas aeruginosa. Nature of the assay: Antimicrobial activity against Pseudomonas aeruginosa PAK after 16 to 20 hrs by broth microdilution assay. In kind it is functional. In short, it runs like this:
(§1)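 Broth microdilution. Twofold peptide dilutions were made in 50% BHI–50% sterile water for oral streptococci and in 1× Mueller-Hinton broth for the other bacteria. First round 500 to 0.97 µg/ml; a second round of 64 to 0.5 µg/ml was run in some cases, reporting its mode. Inoculum ~1 × 10^5 CFU/ml, 37°C for 16–20 h. Read A600; MIC taken as complete inhibition or ≥90% turbidity reduction versus peptide-free control.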
In general terms: In broth dilution the organism is exposed to a series of concentrations in liquid medium.

A further assay concerns Staphylococcus aureus. The experiment in a line: Antimicrobial activity against methicillin-resistant Staphylococcus aureus after 16 to 20 hrs by broth microdilution assay. The class given is functional. In short, it runs like this: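 MRSA grown aerobically in BHI at 37°C. Broth microdilution: 2-fold peptide dilutions in 1× Mueller-Hinton broth, first round 500 to 0.97 µg/ml; if activity below 62.5 µg/ml, sometimes a second round at 64 to 0.5 µg/ml, reporting the mode. Inoculum ~1 × 10^5 CFU/ml, 37°C for 16-20 h. A600 read. MIC = lowest concentration giving complete inhibition or ≥90% turbidity reduction versus peptide-free control.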

The next assay has as its system Streptococcus sobrinus. The experiment in a line: Antimicrobial activity against Streptococcus sobrinus ATCC 33478 after 16 to 20 hrs by broth microdilution assay. In kind it is functional. The method in brief: as §1
The subject of another assay is Enterococcus faecalis. Nature of the assay: Antimicrobial activity against Enterococcus faecalis after 16 to 20 hrs by broth microdilution assay. The class given is functional. In short, it runs like this:
as §1

In the next assay the test system is Streptococcus sanguinis. The experiment in a line: Antimicrobial activity against Streptococcus sanguinis NY101 after 16 to 20 hrs by broth microdilution assay. The class given is functional. In short, it runs like this:
as §1

In the next assay the test system is Escherichia coli. The experiment in a line: Antimicrobial activity against Escherichia coli W3110 after 16 to 20 hrs by broth microdilution assay. In kind it is functional. In short, it runs like this: as §1
The test system of assay [1] is Streptococcus mutans. Nature of the assay: Antimicrobial activity against Streptococcus mutans UA159 after 16 to 20 hrs by broth microdilution assay. In kind it is functional. The method in brief: as §1
For assay [2], the system named is Streptococcus mutans. The experiment in a line: Antimicrobial activity against Streptococcus mutans UA159 assessed as inhibition of bacterial biofilm formation at 25 uM after 3 mins by fluorescence assay. In kind it is functional. In short, it runs like this: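 S. mutans UA159 overnight culture was diluted 1:5,000 in TH with 1% sucrose and grown as biofilm for 24 h. Biofilms were exposed 3 min at room temperature to 25 µM fluorescein-labelled peptide in HEPES/NaHCO3/NaCl/MgCl2 buffer with 0.1% CTAB, pH 7.4, then washed twice. Green fluorescence images were taken and biofilm-associated green pixels quantified as binding intensity units.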

The next assay concerns Streptococcus mitis. Nature of the assay: Antimicrobial activity against Streptococcus mitis ATCC 903 after 16 to 20 hrs by broth microdilution assay. In kind it is functional. The method in brief:
as §1

Assay [3] in a line: Antimicrobial activity against Streptococcus gordonii Challis DL1 after 16 to 20 hrs by broth microdilution assay. The class given is functional, Streptococcus gordonii str. Challis. The method in brief:
as §1

For orientation: MIC means the lowest concentration that inhibits growth of the organism. Higher therefore signals a less susceptible organism. With `CC[C@H](C)[C@H](NC(=O)[C@H](Cc1ccccc1)NC(=O)[C@H](Cc1cnc[nH]1)NC(=O)[C@H](CCCCN)NC(=O)[C@@H](NC(=O)[C@H](Cc1ccccc1)NC(=O)[C@@H]1CCCN1C(=O)[C@H](Cc1ccc(O)cc1)NC(=O)[C@@H]1CCCN1C(=O)[C@H](Cc1ccccc1)NC(=O)[C@@H](Cc1cnc[nH]1)NC(=O)[C@@H](CC(C)C)NC(=O)[C@@H](Cc1cnc[nH]1)NC(=O)[C@@H](Cc1ccccc1)NC(=O)[C@@H](Cc1cnc[nH]1)NC(=O)[C@H](N)Cc1ccccc1)[C@@H](C)CC)C(=O)N[C@@H](Cc1cnc[nH]1)C(=O)N[C@@H](CCCNC(=N)N)C(=O)N[C@@H](Cc1ccccc1)C(N)=O`, the MIC in the assay on Pseudomonas aeruginosa was 125 µg/mL (≈ 48.7 µM); in the assay with Staphylococcus aureus, over 500 µg/mL; in the assay on Streptococcus sobrinus it was 62.5 µg/mL (≈ 24.3 µM); with Enterococcus faecalis, 250 µg/mL (≈ 97.4 µM); with Streptococcus sanguinis, 62.5 µg/mL (≈ 24.3 µM); against Escherichia coli it was 125 µg/mL (≈ 48.7 µM). Further, it took 32 µg/mL (≈ 12.5 µM) to inhibit growth against Streptococcus mutans [1] (MIC).

Take `CC[C@H](C)[C@H](NC(=O)[C@H](Cc1ccccc1)NC(=O)[C@H](Cc1cnc[nH]1)NC(=O)[C@H](CCCCN)NC(=O)[C@@H](NC(=O)[C@@H](N)Cc1ccccc1)[C@@H](C)CC)C(=O)N[C@@H](Cc1cnc[nH]1)C(=O)N[C@@H](CCCNC(=N)N)C(=O)N[C@@H](Cc1ccccc1)C(=O)NCCCCCCCC(=O)N[C@@H](CCCNC(=N)N)C(=O)N[C@@H](Cc1c[nH]c2ccccc12)C(=O)N[C@@H](CCCNC(=N)N)C(=O)N[C@@H](CCCNC(=N)N)C(=O)N[C@@H](CC(C)C)C(=O)N[C@@H](CC(C)C)C(=O)N[C@@H](CCCCN)C(=O)N[C@@H](CCCCN)C(=O)N[C@@H](CC(C)C)C(=O)N[C@@H](Cc1cnc[nH]1)C(=O)N[C@@H](Cc1cnc[nH]1)C(=O)N[C@@H](CC(C)C)C(=O)N[C@@H](CC(C)C)C(=O)N[C@@H](Cc1cnc[nH]1)C(N)=O` (H-FIKHFIHRF[Aoc]RWRRLLKKLHHLLH-NH2): the MIC against Pseudomonas aeruginosa worked out at 62.5 µg/mL (≈ 19.1 µM); with Streptococcus mitis it was 32 µg/mL (≈ 9.78 µM); in the assay with Staphylococcus aureus, 62.5 µg/mL (≈ 19.1 µM); against Streptococcus sanguinis it was 32 µg/mL (≈ 9.78 µM); against Streptococcus mutans [1], 16 µg/mL (≈ 4.89 µM); in assay [3], 32 µg/mL (≈ 9.78 µM). For the same molecule, the inhibition entry in the assay with Streptococcus mutans [2] was “Active”.

Turning to H-FHFHLHF-NH2, the MIC against Pseudomonas aeruginosa turned out to be 16 µg/mL; against Staphylococcus aureus it was 32 µg/mL; against Enterococcus faecalis, 16 µg/mL; against Streptococcus sanguinis, 16 µg/mL; against Escherichia coli, 8 µg/mL; against Streptococcus mutans [1] it was 8 µg/mL. Besides, in the assay on Streptococcus mutans [2], the inhibition result was “Active”.

As for H-FHFHLHFASASAFIKHFIHRF-NH2, the MIC with Pseudomonas aeruginosa amounted to 125 µg/mL; against Staphylococcus aureus, 62.5 µg/mL; in the assay with Streptococcus sobrinus, 32 µg/mL; against Enterococcus faecalis, 62.5 µg/mL; against Streptococcus sanguinis, 32 µg/mL; in the assay on Escherichia coli, 62.5 µg/mL. In the assay on Streptococcus mutans [1], the MIC was 16 µg/mL.

Turning to H-FHFHLHFGGGFIKHFIHRF-NH2, the minimal inhibitory concentration (MIC) was determined as 62.5 µg/mL against Pseudomonas aeruginosa; 125 µg/mL in the assay on Staphylococcus aureus; 62.5 µg/mL against Streptococcus sobrinus; 62.5 µg/mL in the assay on Enterococcus faecalis; 62.5 µg/mL in the assay with Streptococcus sanguinis; 62.5 µg/mL against Escherichia coli. Also, in the assay on Streptococcus mutans [1], the MIC was 32 µg/mL.

Regarding H-FHFHLHFPSPSPFIKHFIHRF-NH2, the MIC is 125 µg/mL in the assay on Pseudomonas aeruginosa; over 500 µg/mL in the assay with Staphylococcus aureus; 125 µg/mL with Streptococcus sobrinus; 250 µg/mL in the assay with Enterococcus faecalis; 125 µg/mL in the assay with Streptococcus sanguinis; 62.5 µg/mL in the assay on Escherichia coli. For the same molecule, the MIC in the assay on Streptococcus mutans [1] was 32 µg/mL.

As for H-FIKHFIHRFSATRWRRLLKKLHHLLH-NH2, the MIC was found to be 32 µg/mL against Pseudomonas aeruginosa; 32 µg/mL against Streptococcus mitis; 16 µg/mL in the assay with Staphylococcus aureus; 32 µg/mL in the assay on Streptococcus sanguinis; 16 µg/mL in the assay on Streptococcus mutans [1]; 32 µg/mL in assay [3]. In addition, in the assay with Streptococcus mutans [2], the inhibition result was “Active”.

For H-RWRRLLKKLHHLLHSATFIKHFIHRF-NH2, the MIC against Pseudomonas aeruginosa turned out to be 32 µg/mL; in the assay on Streptococcus mitis, 16 µg/mL; against Staphylococcus aureus, 32 µg/mL; with Streptococcus sanguinis, 16 µg/mL; in the assay with Streptococcus mutans [1] it was 8 µg/mL; in assay [3], 16 µg/mL. For the same molecule, the inhibition result with Streptococcus mutans [2] was “Active”.
